According to ChEMBL document CHEMBL4261518, “Side chain-functionalized aniline-derived ursolic acid derivatives as multidrug resistance reversers that block the nuclear factor-kappa B (NF-κB) pathway and cell proliferation” (Medchemcomm, 2017):

Tests used:
MGC-803 = assay: Cytotoxicity against human MGC803 cells after 48 hrs by MTT assay; assay type: functional, cell-based; details: MGC-803, 48 h
Procedure, shortened: (§1)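 Cells grown overnight in DMEM + 10% FBS at 37 °C under 5% CO2, then given a range of compound concentrations for 48 h. MTT added for about 4 h, medium replaced by DMSO, absorbance read at 570/630 nm. IC50 reported as mean ± SD of five independent experiments.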

[1] = Cytotoxicity against human SPCA2 cells after 48 hrs by MTT assay; assay type: functional, cell-based; details: SPCA2, 48 h; procedure, shortened: as §1
NCI-H460 [2] = assay: Cytotoxicity against human NCI-H460 cells after 48 hrs by MTT assay; assay type: functional, cell-based; details: NCI-H460, 48 h; procedure, shortened: as §1
A549 = assay: Cytotoxicity against human A549 cells after 48 hrs by MTT assay; assay type: functional, cell-based; details: A549, 48 h; procedure, shortened: as §1
T-24 = assay: Cytotoxicity against human T24 cells after 48 hrs by MTT assay; assay type: functional, cell-based; details: T-24, 48 h; procedure, shortened: as §1
L02 = assay: Cytotoxicity against human HL7702 cells after 48 hrs by MTT assay; assay type: cell-based; details: L02, 48 h; procedure, shortened: as §1
[3] = Inhibition of TNFalpha-induced NF-kB (unknown origin) activation expressed in human NCI-H460 cells after 7 hrs by luciferase reporter gene assay; assay type: cell-based; details: NCI-H460, 7 h
Procedure, shortened: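 NCI-H460 cells transiently co-transfected with pNF-κB-Luc reporter and pSV-β-galactosidase internal control by lipofectamine. Medium changed after 6 h, then 6 h further culture. TNF-α (15 ng ml–1) plus compound given together for 7 h. Luciferase ratio to TNF-α-only cells, corrected for non-TNF background and viability. IC50 from sigmoidal variable-slope fit.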

[4] = Cytotoxicity against human NCI-H460/DOX cells after 48 hrs by MTT assay; assay type: functional, cell-based; details: NCI-H460, 48 h; procedure, shortened: as §1
[5] = Resistant factor, ratio of IC50 for human NCI-H460/DOX cells to IC50 for human NCI-H460 cells; assay type: functional
HepG2 = assay: Cytotoxicity against human HepG2 cells after 48 hrs by MTT assay; assay type: functional, cell-based; details: HepG2, 48 h; procedure, shortened: as §1
[6] = Cytotoxicity against human HepG2/DOX cells after 48 hrs by MTT assay; assay type: functional, cell-based; procedure, shortened: as §1
[7] = Resistant factor, ratio of IC50 for human HepG2/DOX cells to IC50 for human HepG2 cells; assay type: functional
NCI-H460 [8] = assay: Cytotoxicity against human NCI-H460 cells harboring pNF-kB-Luc assessed as reduction in cell viability after 7 hrs by MTT assay relative to control; set-up: concentration or dose not given beside the values; details: nci-h460, 7 h

IC50 [3]	SMILES	IC50 (MGC-803)	IC50 [1]	IC50 (NCI-H460 [2])	IC50 (A549)	IC50 (T-24)	IC50 (L02)	IC50 [4]	Ratio IC50 [5]	IC50 (HepG2)	IC50 [6]	Ratio IC50 [7]	Activity (NCI-H460 [8])
7.13 µM	C[C@H]1[C@H](C)CC[C@]2(C(=O)Nc3ccccc3)CC[C@]3(C)C(=CC[C@@H]4[C@@]5(C)CCC(=O)C(C)(C)[C@@H]5CC[C@]43C)[C@H]12	15.1 µM	13.5 µM	12.9 µM	16.3 µM	13.6 µM	> 50 µM	25.7 µM	1.99	18.1 µM	36.7 µM	2.02	< 5%
3.64 µM	COc1ccc(NC(=O)[C@]23CC[C@@H](C)[C@H](C)[C@H]2C2=CC[C@@H]4[C@@]5(C)CC[C@H](OC(C)=O)C(C)(C)[C@@H]5CC[C@@]4(C)[C@]2(C)CC3)cc1	25.2 µM	13.7 µM	10.6 µM	31.1 µM	23.8 µM	> 50 µM	22.6 µM	2.12	24.5 µM	47.1 µM	1.92	< 5%
